Assay results published in ChEMBL document CHEMBL3596113, “Callyaerins from the Marine Sponge Callyspongia aerizusa: Cyclic Peptides with Antitubercular Activity” (J Nat Prod, 2015).
Values after ≈ are worked out from the molar mass of the structure shown.

Tests used:
[1] = tested on: Mycobacterium tuberculosis; test: Antitubercular activity against Mycobacterium tuberculosis after 6 days by resazurin dye reduction method; assay type: functional; details: 144 h; for MIC: read-out: MIC100
Summary of the method: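 M. tuberculosis grown aerobically at 37 °C in Middlebrook 7H9 with 0.5% glycerol, 0.05% Tyloxapol, 10% ADS enrichment; log-phase cultures (OD600 ~1) seeded at 1 × 10^5 cells/well, exposed to test substances 6 days. Resazurin added ~8 h, then formalin fixation (5% final); fluorescence ex 540/em 590 nm. Growth relative to rifampicin (0%) and DMSO (100%) controls; MIC90 = 90% growth inhibition.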

THP-1 = test: (§1) Cytotoxicity against human THP1 cells assessed as cell growth inhibition after 48 hrs by resazurin dye reduction method; assay type: cell-based; details: Homo sapiens, THP-1, 48 h
Summary of the method: (§2)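 THP-1 human monocytic cells were grown in RPMI 1640 with 10% FBS, and MRC-5 fetal lung fibroblasts in DMEM with 10% FBS, at 37 °C in humidified 5% CO2. About 5 × 10^4 cells per well were exposed to compounds for 48 h, then to resazurin for about 3 h more. Fluorescence was read at ex 540/em 590 nm. Growth was set against uninoculated (0%) and untreated (100%) controls, and IC50 was taken as the concentration giving 50% growth inhibition.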

MRC5 = test: (§3) Cytotoxicity against human MRC5 cells assessed as cell growth inhibition after 48 hrs by resazurin dye reduction method; assay type: cell-based; details: Homo sapiens, MRC5, 48 h; summary of the method: as §2
[2] = as §1; assay type: cell-based, THP-1; details: human, THP-1 cells; summary of the method: as §2
[3] = as §3; assay type: cell-based; details: human, MRC5 cells; summary of the method: as §2

## COC1NC(=O)N/C1=C\[C@@H]1N/C=C(/C(=O)N2CCC[C@H]2C(=O)N[C@@H](CC(C)C)C(=O)N[C@@H](Cc2ccccc2)C(=O)NCC(N)=O)NC(=O)[C@H](C(C)C)NC(=O)[C@@H]2CCCN2C(=O)[C@@H]2CCCN2C(=O)[C@H](CC(C)C)NC(=O)[C@H](CC(C)C)NC(=O)[C@@H]2C[C@@H](O)CN2C1=O (stereo partly drawn)
[1]
  MIC90: > 100 µM
THP-1
  IC50: > 10 µM
MRC5
  IC50: > 10 µM

## CC[C@H](C)[C@@H]1NC(=O)[C@H](CCC(=O)O)NC(=O)[C@@H]2C[C@@H](O)CN2C(=O)[C@H]([C@@H](C)CC)N/C=C(/C(=O)N2CCC[C@H]2C(=O)N[C@@H](CC(C)C)C(=O)N[C@@H](Cc2ccccc2)C(N)=O)NC(=O)[C@H](CC(C)C)NC(=O)[C@@H]2CCCN2C(=O)[C@@H]2CCCN2C(=O)[C@H](C(C)C)NC1=O
[1]
  MIC90: > 100 µM
THP-1
  IC50: > 10 µM
MRC5
  IC50: > 10 µM

## CC[C@H](C)[C@H](NC(=O)[C@H](Cc1ccccc1)NC(=O)[C@@H]1CCCN1C(=O)/C1=C/N[C@@H](Cc2ccccc2)C(=O)N2CCC[C@H]2C(=O)N[C@@H](Cc2ccccc2)C(=O)NCC(=O)N[C@@H](CC(C)C)C(=O)N2CCC[C@H]2C(=O)N2CCC[C@H]2C(=O)N[C@@H](Cc2ccccc2)C(=O)N1)C(=O)N[C@@H](CC(=O)O)C(=O)O
[1]
  MIC90: > 100 µM
THP-1
  IC50: > 10 µM
MRC5
  IC50: > 10 µM

## CC[C@H](C)[C@H](NC(=O)[C@@H](NC(=O)[C@@H]1CCCN1C(=O)/C1=C/N[C@@H](Cc2ccccc2)C(=O)N2CCC[C@H]2C(=O)N[C@@H](CC(C)C)C(=O)N[C@@H](Cc2ccccc2)C(=O)N2CCC[C@H]2C(=O)N2CCC[C@H]2C(=O)N[C@@H](C(C)C)C(=O)N1)[C@@H](C)CC)C(=O)NCC(N)=O
[1]
  MIC90: > 100 µM
THP-1
  IC50: > 10 µM
MRC5
  IC50: > 10 µM

## CC(C)C[C@H](NC(=O)[C@@H]1CCCN1C(=O)/C1=C/N[C@@H](CC(C)C)C(=O)N2CCC[C@H]2C(=O)N[C@@H](Cc2ccccc2)C(=O)N[C@@H](Cc2ccccc2)C(=O)N2CCC[C@H]2C(=O)N2CCC[C@H]2C(=O)N[C@@H](C(C)C)C(=O)N1)C(=O)N[C@@H](Cc1ccccc1)C(=O)NCC(N)=O
[1]
  MIC90: > 100 µM
THP-1
  IC50: > 10 µM
MRC5
  IC50: > 10 µM

## CC[C@@H](C)[C@@H]1NC(=O)[C@H](C(C)C)NC(=O)[C@@H]2C[C@@H](O)CN2C(=O)[C@H]([C@@H](C)CC)N/C=C(\C(=O)N2CCC[C@H]2C(=O)N[C@H](C(=O)N[C@@H](Cc2ccccc2)C(=O)NCC(N)=O)[C@@H](C)CC)NC(=O)[C@H](CC(C)C)NC(=O)[C@@H]2CCCN2C(=O)[C@@H]2CCCN2C(=O)[C@H](CC(C)C)NC1=O [CALLYAERIN A]
[1]
  MIC90: 2 µM (≈ 2.72 µg/mL)
  MIC: 6 µM (≈ 8.15 µg/mL)
THP-1
  IC50: 30 µM
[2]
  IC90 at 48 h: 50 µM
MRC5
  IC50: 20 µM
[3]
  IC90 at 48 h: 40 µM

## CC[C@@H](C)[C@@H]1NC(=O)[C@H]([C@@H](C)CC)NC(=O)[C@@H]2C[C@@H](O)CN2C(=O)[C@H]([C@H](C)CC)N/C=C(\C(=O)N2CCC[C@H]2C(=O)N[C@H](C(=O)N[C@H](C(=O)O)[C@@H](C)CC)[C@@H](C)CC)NC(=O)[C@H](CC(C)C)NC(=O)[C@@H]2CCCN2C(=O)[C@@H]2CCCN2C(=O)[C@H](CC(C)C)NC1=O [CALLYAERIN B]
[1]
  MIC90: 5 µM (≈ 6.41 µg/mL)
  MIC: 10 µM (≈ 12.8 µg/mL)
THP-1
  IC50: 5 µM
[2]
  IC90 at 48 h: 30 µM
MRC5
  IC50: 2 µM
[3]
  IC90 at 48 h: 6 µM

## CC[C@H](C)[C@H](NC(=O)[C@@H](NC(=O)[C@@H]1CCCN1C(=O)/C1=C/N[C@@H](CC(C)C)C(=O)N2CCC[C@H]2C(=O)N[C@@H](Cc2ccccc2)C(=O)N[C@@H](Cc2ccccc2)C(=O)N2CCC[C@H]2C(=O)N2CCC[C@H]2C(=O)N[C@@H](C(C)C)C(=O)N1)[C@@H](C)CC)C(=O)NCC(=O)O [CALLYAERIN E]
[1]
  MIC90: 100 µM (≈ 126 µg/mL)
THP-1
  IC50: > 10 µM
MRC5
  IC50: > 10 µM

## CC[C@H](C)[C@H](NC(=O)[C@H](Cc1ccccc1)NC(=O)[C@H](CC(C)C)NC(=O)[C@@H]1CCCN1C(=O)/C1=C\N[C@@H](C(C)C)C(=O)N2CCC[C@H]2C(=O)N[C@@H](C(C)C)C(=O)N[C@@H](Cc2ccccc2)C(=O)N2CCC[C@H]2C(=O)N1)C(=O)O [CALLYAERIN F]
[1]
  MIC90: 50 µM (≈ 54.8 µg/mL)
THP-1
  IC50: > 10 µM
MRC5
  IC50: > 10 µM

## CC[C@@H](CO)NCCN[C@@H](CC)CO [ETHAMBUTOL]
[1]
  MIC90: 1.25 µM (≈ 0.255 µg/mL)
  MIC: 5 µM (≈ 1.02 µg/mL)

## NNC(=O)c1ccncc1 [ISONIAZID]
[1]
  MIC90: 0.625 µM (≈ 0.0857 µg/mL)
  MIC: 1.25 µM (≈ 0.171 µg/mL)

## CO[C@H]1/C=C/O[C@@]2(C)Oc3c(C)c(O)c4c(O)c(c(/C=N/N5CCN(C)CC5)c(O)c4c3C2=O)NC(=O)/C(C)=C\C=C\[C@H](C)[C@H](O)[C@@H](C)[C@@H](O)[C@@H](C)[C@H](OC(C)=O)[C@@H]1C [RIFAMPIN]
[1]
  MIC90: < 0.1 µM
  MIC: 0.5 µM (≈ 0.411 µg/mL)
THP-1
  IC50: > 100 µM
[2]
  IC90 at 48 h: > 100 µM
MRC5
  IC50: > 100 µM
[3]
  IC90 at 48 h: > 100 µM
